# Screening results: PubChem BioAssay, The Scripps Research Institute Molecular Screening Center
# Only some compounds are listed: those with a hit (about 1.8% of all), similar ones and a draw of the others.
# core dimer inh = blocks dimerization of HCV core protein. TR-FRET GST/Flag-core106 dimerization, 1536-well. actives 0.33% (n = 300,000). inhibition, % at 5 µM;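 active = inhibition above the mean of all tested compounds plus 3 SD, set per screening campaign, cut at about 45% in these data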
#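 Test system: GST/Flag-tagged HCV core106 proteins; Medium: KF-containing HEPES buffer, pH 7.45, DTT, CHAPS, BSA; Times: compound-protein-antibody incubation 4 h at 22.5 °C; Detection: TR-FRET 671 and 617 nm emission; Benchmarks: wells lacking GST-core106 and wells with excess unlabelled core106.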
# UHRF1 binding = UHRF1 methyl-DNA binding inhibition. Q96T88. UHRF1 binding to methylated oligo, TR-FRET. inhibition, % at 4.4 µM. actives 0.75% (n = 370,000); in the data active = inhibition above about 21%;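 also: UHRF1 SRA domain binding a hemimethylated CpG hairpin DNA probe; 0% = median of test compound wells and 100% = reference inhibitor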
# LEDGF integ inh = blocks HIV-1 LEDGF/p75-dependent DNA integration; inhibition, % at 3.7 µM; TR-FRET IN-LEDGF/p75 DNA integration, Eu/Cy5; actives 0.64% (n = 370,000);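 active = inhibition above the screen-wide mean plus 3 SD, cut at about 13% in these data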;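 also: signal is the Cy5 over europium emission ratio at 671 and 618 nm; 0% = plate median of compound wells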
# MBD2 DNA inh = MBD2-methylated oligo binding inhibition; actives 0.31% (n = 370,000); Q9UBB5; AID 686964; inhibition, % at 4.4 µM; TR-FRET, MBD2 binding to methylated oligonucleotide; in the data active = inhibition above about 13%
# TDP2 inh = blocks human TDP2 phosphodiesterase activity; AID 720702; inhibition, % at 12.8 µM; O95551; actives 0.34% (n = 370,000); recombinant TDP2, T5PNP hydrolysis, p-nitrophenol absorbance 415 nm;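 active = inhibition above the mean of all tested compounds plus 3 SD, set per campaign, cut at about 25% in these data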;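 also: 0% = DMSO with enzyme and 100% = buffer with substrate but no TDP2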
# Target sequence (O95551 whole entry, looked up): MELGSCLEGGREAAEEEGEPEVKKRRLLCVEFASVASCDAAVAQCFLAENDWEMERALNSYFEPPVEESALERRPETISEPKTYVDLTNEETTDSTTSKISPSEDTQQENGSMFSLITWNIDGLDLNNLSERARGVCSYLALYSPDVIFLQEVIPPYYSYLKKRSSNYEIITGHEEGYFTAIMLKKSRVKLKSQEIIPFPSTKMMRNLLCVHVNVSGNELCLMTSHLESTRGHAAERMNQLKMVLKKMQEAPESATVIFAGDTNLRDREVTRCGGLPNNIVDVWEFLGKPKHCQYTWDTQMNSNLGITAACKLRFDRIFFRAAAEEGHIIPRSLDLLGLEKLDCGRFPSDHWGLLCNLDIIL
#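 test system = human TDP2 enzyme | input = TDP2 enzyme at 120 nM final | medium = 50 mM Tris-HCl pH 7.5 with Mg2+, KCl, DTT, BSA | also added = T5PNP substrate, 5 mM | times = 2 h at 37 °C | technique = epi absorbance | benchmarks = high control without enzyme, low control DMSO plus TDP2 | replication = each compound tested once, singlicate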
# TDP2 confirm = human TDP2 inhibition, confirmation; shares compounds with TDP2 inh; recombinant human TDP2, absorbance read-out; inhibition, % at 12.8 µM; actives 22% (n = 1,100); AID 743263; in the data active = inhibition above about 25%;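 also: 0% = vehicle with enzyme and 100% = no enzyme buffer only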
# * hit, by the source's call; / = no result given.
SMILES,core dimer inh,UHRF1 binding,LEDGF integ inh,MBD2 DNA inh,TDP2 inh,TDP2 confirm
Cc1cc(C)cc(N(CC(=O)NC2CCC(C)CC2)S(=O)(=O)c2cccs2)c1 (configuration not stated),/,1,-3,-1,11,/
CC(C)C[C@@H](CN)NC(=O)c1nc[nH]c1C(=O)N[C@@H](C)C(=O)CNC[C@H](C)NC(=O)c1nc[nH]c1C(=O)N[C@@H](CC(=O)O)C(=O)O,/,15,-2,7,-3,/
CCOC(=O)[C@@]12CN(C(=O)OC(C)(C)C)CC=C1N(Cc1ccc(OC)cc1)C(=O)[C@H]2CC(=O)NCCCOC,/,-1,3,-2,2,/
O=C(CSc1ccc(Cl)cc1)N1CCN(c2ccc([N+](=O)[O-])cc2Cl)CC1,22,2,0,1,-5,/
CC1CCN(c2ccc(C(=O)O)cc2NS(=O)(=O)c2ccc(C(C)(C)C)cc2)CC1,/,1,5,8,-2,/
COc1ccc(/C=C/S(=O)(=O)NCc2ccc(F)cc2)c(CNC(=O)OC(C)(C)C)c1,/,2,-6,3,-4,/
COc1cc(NC2CCCCC2O)c2nc(-c3ccc(Cl)cc3)ccc2c1 (configuration not stated),0,-9,12,-9,33*,-2
COC(=O)C1=C(C)N(Cc2cccc(C(F)(F)F)c2)C(=NCC2CC2)NC1c1ccc(F)cc1 (configuration not stated),/,1,-3,0,-1,/
O=C(Cn1cc(COc2ccc(Cl)c(Cl)c2)nn1)NS(=O)(=O)c1ccccc1C(F)(F)F,/,0,3,2,11,/
Cc1cc(NC(=O)Nc2cc(C)nn2-c2ccccc2)n(-c2ccccc2)n1,1,1,-1,-1,5,/
Cc1nonc1N1CCN(Cc2cn[nH]c2-c2ccc(F)cc2F)CC1,1,0,-1,2,6,/
Nc1ccc(NC(=S)Nc2ccccc2)cc1,/,1,7,-8,32*,1
CC(=O)Nc1ccc(-c2ccc3nnc(C)n3n2)cc1,1,-3,-2,3,9,/
COC(=O)N1C[C@H](OC)[C@H]2C[C@@H]1c1ccccc1O2,/,1,-3,1,4,/
CC(C)CCNC(=O)[C@H](Cc1ccccc1)N1Cc2ccccc2C1=O,5,0,-1,1,34*,5
COCC(=O)N(C)[C@H]1C[C@H]2c3[nH]c4c(-c5ccc6c(c5)OCO6)cccc4c3CCN2C(=O)[C@H]1[C@H](C)O,/,-1,2,-3,4,/
CCOC(=O)N1CCN(C2=C(NS(=O)(=O)c3ccc(NC(C)=O)cc3)C(=O)c3ccccc3C2=O)CC1,-34,-2,6,-8,28*,24
CC(CN1CCN(Cc2ccccc2)CC1)c1ccccc1 (configuration not stated),0,-1,0,2,26*,10
COc1ccc([C@H]2OC(=O)C[C@H]2C(=O)N2CCCC2)cc1OC,/,0,0,1,0,/
O=C(CSc1nc2ccccc2[nH]1)NN=Cc1ccccc1C(=O)O,/,-2,-2,-5,-4,/
COc1ccc(S(=O)(=O)N2CCC(C(=O)NCc3ccncc3)CC2)cc1,-1,6,0,-2,26*,1
COCCn1c(N)c(C#N)c2nc3ccccc3nc21,-3,5,5,-4,30*,15
CC(C)C[C@H]1COc2cc(Br)ccc2S(=O)(=O)N1Cc1cn(Cc2ccc(C(F)(F)F)cc2)nn1,/,1,1,-6,5,/
N#Cc1ccc(OCc2ccc(C(=O)O)o2)cc1,-7,-1,-3,-3,26*,2
COc1cccc(N2CC(NS(=O)(=O)c3cccnc3)CC2=O)c1 (configuration not stated),-11,0,-1,-4,29*,-5
SMILES,core dimer inh,UHRF1 binding,LEDGF integ inh,MBD2 DNA inh,TDP2 inh,TDP2 confirm
CC1(C)C=C2C(=NN(c3ccccc3)C(N)=C2C#N)CO1,31,-4,-4,-2,47*,53*
CNC(C)C(=O)NC(C(=O)N1CCCC1C(=O)NC1CCCc2ccccc21)C(C)C (configuration not stated),/,1,3,7,4,/
Cc1ccc(C(C[N+](=O)[O-])c2c(C)[nH]n(-c3ccccc3)c2=O)cc1 (configuration not stated),-2,-2,2,-2,34*,32*
Cn1c(=S)[nH]c2sc3c(c2c1=O)CCC(C(C)(C)C)C3 (configuration not stated),11,-3,-3,-1,27*,-3
CCc1ccc(-n2ncc(Cl)c(Oc3ccc(OC)cc3)c2=O)cc1,/,2,4,-5,-4,/
O=C(Cn1cnc([N+](=O)[O-])c1)Nc1ccc(F)c(Cl)c1,/,-4,-1,6,29*,-8
CC(C)CNC(=O)OCc1cn(Cc2cc(F)cc(F)c2)nn1,/,-1,4,-6,2,/
O=C(c1cc(COc2cccc3cnccc23)on1)N1CCC(c2ccccc2Cl)C1 (configuration not stated),15,-3,1,-4,25*,0
CCCOc1c(OC)cccc1C1CC(=O)Nc2cc(OC)c(OC)c(OC)c21 (configuration not stated),-15,-1,0,0,-17,/
CN1CCN(S(=O)(=O)c2ccc(NC(=O)c3ccccc3F)cc2)CC1,-11,0,-2,-1,25*,4
CCOC(=O)c1c(C)[nH]c(C)c1S(=O)(=O)NCCCN1CCOCC1,-6,-1,-3,-2,-12,/
CC(=O)Nc1ccc(CN2CCCN(C)CC2)cc1,3,-1,1,2,27*,-2
CC1(C)CC(=O)C=C(Nc2ccc(O)c(C(=O)O)c2)C1,-1,-5,1,1,25*,0
Cc1ccc(NC2=C(NC(=O)c3ccccc3)C(=O)c3ccccc3C2=O)cc1Cl,-9,-4,4,-7,29*,17
COCCN(C(=O)CSc1ncccn1)c1c(N)n(Cc2ccccc2)c(=O)[nH]c1=O,-3,-1,-1,-1,-3,/
CCCCC(=O)Nc1nnc(SCC(=O)NC2CC2)s1,10,-2,4,-3,39*,3
O=C(CCc1ccccc1)N[C@H]1[C@@H](OC(=O)c2cnccn2)CCC[C@]12C(=O)N(Cc1ccccc1)c1ccccc12,/,0,-1,3,7,/
Cc1[nH]n(-c2ccccc2)c(=O)c1C(C[N+](=O)[O-])c1ccc(F)cc1 (configuration not stated),-1,-7,3,-3,38*,20
O=C(/C=C/c1ccco1)Nc1nc(-c2ccccc2)cs1,38,1,-1,3,5,/
Cc1ccc(S(=O)(=O)N2CCC(C(=O)NCCCN3CCOCC3)CC2)cc1C,3,-2,-1,-3,30*,5
COc1ccc(OC)c(C2C(C#N)=C(N)Oc3c2c(C)nn3-c2ccc(C)cc2)c1 (configuration not stated),-4,1,4,-4,60*,9
COC(=O)C1CN(Cc2ccc(OC)cc2)CCS(=O)(=O)N1Cc1cn(Cc2ccc(C)cc2)nn1 (configuration not stated),/,7,-2,1,-4,/
